Assay outcomes deposited in PubChem by several laboratories.
IMP-1 inh: inhibitors of Pseudomonas aeruginosa IMP-1 metallo-beta-lactamase. 290,000 tested, 0.45% active. AID 1556. purified IMP-1, nitrocefin hydrolysis, epi-absorbance fluorescence. inhibition, % at 5.6 µM;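 active = inhibition above the mean plus 3 SD of all compounds in the same screening run, cut at about 4.5% in these data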
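assay system = purified recombinant IMP-1 metallo-beta-lactamase enzyme | schedule = 15 min preincubation plus 25 min reaction at 25 °C | signal = Epi-absorbance fluorescence, 480 nm excitation, 530 nm emission | read-out basis = percent inhibition from optical density relative to buffer-blank wells | controls = IMP-1 with DMSO as 0%, enzyme-free DMSO as 100%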
dFosB act-1: activators of mouse delta FosB homodimer. P13346. purified delta FosB, TAMRA-CDK5 oligo fluorescence polarization; percent of positive-control signal above neutral wells. activation, % at 25 µM. 340,000 tested, 0.99% active. AID 493131;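 active = mean activation above about 17%, with every replicate also reaching it, limit read from the data, passing the limit was not always enough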
Target sequence (P13346 whole entry, looked up): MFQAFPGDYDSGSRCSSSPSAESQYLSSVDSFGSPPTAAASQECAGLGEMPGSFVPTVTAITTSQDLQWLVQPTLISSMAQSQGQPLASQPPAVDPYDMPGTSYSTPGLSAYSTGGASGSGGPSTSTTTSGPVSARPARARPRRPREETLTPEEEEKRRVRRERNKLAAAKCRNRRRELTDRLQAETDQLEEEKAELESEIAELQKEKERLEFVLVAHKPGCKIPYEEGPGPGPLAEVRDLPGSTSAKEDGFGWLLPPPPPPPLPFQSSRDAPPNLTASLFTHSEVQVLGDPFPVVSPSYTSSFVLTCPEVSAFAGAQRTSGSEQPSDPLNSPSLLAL
HTR2A ag: agonists of mouse serotonin 5-HT2A receptor (HTR2A) | 360,000 tested, 0.66% active | activation, % at 7.6 µM | CHO-K1 mHTR2A beta-arrestin complementation, luminescence; percent of 30 µM serotonin response | AID 624169 | P35363;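 active = activation above a run cutoff, the mean activation of all tested compounds plus 3 SD, cut at about 14% in these data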
VIM-2 inhibitor: blocks Pseudomonas aeruginosa VIM-2 metallo-beta-lactamase; purified VIM-2, nitrocefin hydrolysis, epi-absorbance fluorescence; inhibition, % at 5.6 µM; 290,000 tested, 0.89% active; AID 1527;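 active = inhibition above the mean of all tested compounds plus 3 SD, cutoff set per screening run, cut at about 7.5% in these data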;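 also: red hydrolysis product quenches plate fluorescence so inhibitors raise well fluorescence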
dFosB act-2: enhances mouse delta FosB homodimer binding to DNA. AID 588690. shares compounds with dFosB act-1. activation, % at 24.9 µM. purified delta FosB, TAMRA-CDK5 oligo fluorescence polarization; normalised: neutral wells 0, positive control 100. 2,400 tested, under 10 active;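 active = highest replicate activation at or above 34% and every replicate reaching that threshold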;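 also: higher polarization means more probe DNA bound by delta FosB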
Of the large screens only hits and unclear results are named; the others gave an inactive call (follow-up assays come after a bar, where shown). An excerpt weighted towards active compounds, which were near 2.5% of everything screened.

Cc1c(-c2nc(N)nc(Nc3ccc(F)cc3)n2)oc2ccccc12	dFosB act-1 71 | dFosB act-2 inactive
COCC(C)n1c(COc2ccccc2F)nnc1SCC(=O)Nc1oc(C)c2c(C)n[nH]c(=O)c12 (stereo not drawn)	none (no result: IMP-1 inh, VIM-2 inhibitor)
CN(C)/C=C1\C(=O)N(c2ccc(Cl)c(Cl)c2)CS1(=O)=O	none
O=C(Nc1nccs1)[C@@H]1CCCN1S(=O)(=O)c1ccccc1F	none (no result: IMP-1 inh, VIM-2 inhibitor)
COc1cc2[nH]c(=O)c(C(=O)NCCCN3CCOCC3)c(O)c2cc1OC	dFosB act-1 33 | dFosB act-2 inactive
O=C(NNC(=O)c1ccc(-c2ccccc2)cc1)Nc1ccc(F)cc1F	dFosB act-1 30.0 | dFosB act-2 inactive
COc1ccc(COC(=O)c2ccc(S(=O)(=O)N3CCC(C)CC3)cc2)cc1	dFosB act-1 19 | dFosB act-2 inactive
COc1ccc(C(CNC(=O)c2ccc(NS(=O)(=O)c3ccc(F)c(C)c3)cc2)N2CCCC2)cc1 (stereo not drawn)	none (no result: IMP-1 inh, VIM-2 inhibitor)
O=C(NN1C(=O)C2C3C=CC(C3)C2C1=O)c1ccncc1 (stereo not drawn)	none
Cc1c(C(=O)NNC(=O)c2ccccc2O)oc2ccc(Br)cc12	dFosB act-1 37 (no result: IMP-1 inh, VIM-2 inhibitor) | dFosB act-2 inactive
CCOc1ccccc1N1CC(C(=O)Nc2cc(Cl)ccc2C)CC1=O (stereo not drawn)	none
COC(=O)[C@]12CCCCC=C1N(Cc1ccco1)C(=O)[C@H](CC(=O)N1CCC(c3ccccc3)CC1)C2	none (no result: IMP-1 inh, dFosB act-1, VIM-2 inhibitor)
Cc1ccc(C(=O)NCc2ccccn2)cc1S(=O)(=O)N1CCOCC1	none (no result: IMP-1 inh, VIM-2 inhibitor)
O=c1oc2c(CN3CCCCC3)c(O)ccc2cc1-c1nc2ccccc2[nH]1	none (no result: IMP-1 inh, VIM-2 inhibitor)
O=C1C=C(O)c2cccc3cccc1c23	none
COc1ccc(/C=N/NC(=O)c2cc3c(ccc4ccccc43)o2)cc1OC	dFosB act-1 77 | dFosB act-2 inactive
CCN(CC)S(=O)(=O)c1cc(C(=O)OCC(=O)c2ccc3c(c2)NC(=O)CO3)ccc1F	dFosB act-1 20 | dFosB act-2 inactive
COc1ccccc1NC(=O)c1ccc(S(=O)(=O)NCc2ccco2)cc1	none
CCCCN(CCCNC(=O)Cn1nc(CC)n2c(cc3sc(C)cc32)c1=O)Cc1ccccc1	dFosB act-1 35 | dFosB act-2 inactive
CC(=O)N1C[C@H]2CON(C)[C@H]2C[C@H]1c1ccc(-c2ccc(C#N)cc2)cc1	none (no result: IMP-1 inh, dFosB act-1, VIM-2 inhibitor)
Cc1ccc(C)c(NC(=S)NC(NC(=O)Cc2cccc3ccccc23)C(Cl)(Cl)Cl)c1 (stereo not drawn)	dFosB act-1 28 | dFosB act-2 inactive
CCN1CCN(Cc2ccc(NC(=O)c3ccc(C)c(NC(=O)c4ccno4)c3)cc2C(F)(F)F)CC1	none (no result: IMP-1 inh, VIM-2 inhibitor)
Nc1nc(CSC(=S)N2CCN(c3ccccc3)CC2)nc(Nc2ccc(F)cc2)n1	dFosB act-1 47 | dFosB act-2 inactive
Cc1ccc(-c2csc(N3CCC[C@@H]3C(=O)NCCn3c(-c4ccncc4)nc4ccccc43)n2)cc1	none
O=C(NCC1CCCN1S(=O)(=O)c1cccs1)C(=O)Nc1ccccc1Cl (stereo not drawn)	none (no result: IMP-1 inh, VIM-2 inhibitor)
N#CNC(N)=Nc1cccc(Cl)c1	dFosB act-1 22 | dFosB act-2 inactive
C#CCOCCOCCOCCNc1nc(N2CCN(C(=O)[C@H](CCCCN)n3cc([C@@H](N)C(C)CC)nn3)CC2)nc(N2CCN(C(=O)[C@H](CCCCN)n3cc([C@@H](N)CO)nn3)CC2)n1 (stereo partly drawn)	none (no result: dFosB act-1, HTR2A ag)
CCN(C(=O)CN1CCCCC1C)c1c(N)n(Cc2ccccc2)c(=O)[nH]c1=O (stereo not drawn)	none (no result: IMP-1 inh, VIM-2 inhibitor)
COc1ccccc1-c1ccc(/C=C2/C=C(C)OC2=O)o1	none
COc1ccc(S(=O)(=O)Nc2ccc3c(c2)C(=O)N([C@H](C)CO)C[C@H](C)[C@@H](CN(C)S(=O)(=O)c2ccc(F)cc2)O3)cc1	none (no result: IMP-1 inh, VIM-2 inhibitor)
COC(=O)c1ccccc1S(=O)(=O)NCc1nc2nc(C)cc(C)n2n1	none
O=C(NCc1csc2ccc(Cl)cc12)Nc1cccc2ccccc12	dFosB act-1 44 | dFosB act-2 inactive
COc1ccc(Cc2nnc(NC(=O)c3cccc(F)c3)s2)cc1OC	dFosB act-1 19 | dFosB act-2 inactive
Cc1csc2ncnc(NNC(=O)c3ccc(Cl)cc3)c12	dFosB act-1 28 | dFosB act-2 inactive
N#Cc1ccc(C23CC4(C2)[C@H](CN(Cc2ccc(-c5ccccc5)cc2)[C@@H]4c2ccccc2)C3c2ccc(Cl)nc2)cc1 (stereo partly drawn)	dFosB act-1 17 (no result: IMP-1 inh, VIM-2 inhibitor) | dFosB act-2 inactive
O=C1COc2ccc(C(=O)COc3ccc([N+](=O)[O-])cc3)cc2N1	dFosB act-1 18 | dFosB act-2 inactive
CCOc1ccc(NS(=O)(=O)c2ccc(C(=O)NCC(c3ccc(OC)cc3)N3CCCC3)cc2)cc1 (stereo not drawn)	dFosB act-1 24 (no result: IMP-1 inh, VIM-2 inhibitor) | dFosB act-2 inactive
CCN(CC)CCNC(=O)CCN1N=C(c2ccccc2)CCC1=O	none
CC(=O)Oc1ccc2c3c(c(=O)oc2c1)CCCC3	none
C/C(=N\N=C(/N)SC1CC(=O)N(c2ccc(Cl)c(Cl)c2)C1=O)c1cccs1 (stereo not drawn)	dFosB act-1 25.2 | dFosB act-2 inactive
NC(=O)CC(NC(=O)Cc1ccc(Br)cc1)c1ccc(NCc2ccc(F)cc2)c([N+](=O)[O-])c1 (stereo not drawn)	dFosB act-1 53 (no result: IMP-1 inh, VIM-2 inhibitor) | dFosB act-2 inactive
COc1cc(OC)c2c(-c3ccccc3)cc(=O)oc2c1C(CCN1CCCC1)c1ccc2c(c1)OCO2 (stereo not drawn)	dFosB act-1 19 (no result: IMP-1 inh, VIM-2 inhibitor) | dFosB act-2 inactive
O=C(NC1CCS(=O)(=O)C1)c1c(NC(=O)C2COc3ccccc3O2)sc2c1CCCC2 (stereo not drawn)	dFosB act-1 40 | dFosB act-2 inactive
COc1ccc(/C=C2\SC(=O)N(CC(=O)Nc3ccc(F)cc3)C2=O)cc1O	dFosB act-1 18.9 | dFosB act-2 inactive
O=C(Nc1ccc(F)cc1)Nc1nnc(Cc2ccccc2F)s1	dFosB act-1 21 | dFosB act-2 inactive
O=C(N/N=C/c1ccccc1Br)c1ccc(CSc2cccc3cccnc23)cc1	dFosB act-1 28 | dFosB act-2 inactive
COc1ccc(Br)cc1CNC(=O)CN1C(=O)C(c2ccccc2)Oc2cccnc21 (stereo not drawn)	dFosB act-1 27 | dFosB act-2 inactive
O=C(O)C1CCN(C(=O)COc2ccc3c4c(c(=O)oc3c2)CCCC4)CC1	none
Cc1ccc(-n2cc(C(=O)c3cc(Cl)ccc3O)cc(C#N)c2=O)cc1	none
COc1ccc2cc(OCC(=O)NNC(=O)Nc3ccc(F)cc3)ccc2c1	dFosB act-1 21 | dFosB act-2 inactive
CCc1ccc(NC(=O)C(C)OC(=O)c2cc(=O)[nH]c3ccc(S(=O)(=O)Nc4ccc(F)cc4)cc23)cc1 (stereo not drawn)	dFosB act-1 100 | dFosB act-2 inactive
NS(=O)(=O)c1ccc(CCNC(=O)COC(=O)/C=C/c2ccc(Cl)cc2)cc1	dFosB act-1 21 | dFosB act-2 inactive
CCn1cc(C(=O)N[C@H](C(=O)NCCCN2CCOCC2)C(C)C)c(=O)c2cc3c(cc21)OCO3	none
CC(=O)c1sc(Nc2ccc(Oc3ccccc3)cc2)nc1C	none (no result: IMP-1 inh, dFosB act-1, VIM-2 inhibitor)
Cc1cc(Br)c(NC(=O)CSc2n[nH]c(N)n2)c(Br)c1	none (no result: IMP-1 inh, VIM-2 inhibitor)
CCOc1ccc(CC(=O)Nc2c(C(=O)Nc3ccccc3)oc3ccccc23)cc1OCC	dFosB act-1 27 | dFosB act-2 inactive
CCN(CC)S(=O)(=O)c1ccc(/C=C/C(=O)OCC(=O)Nc2ccc(C(N)=O)cc2)cc1	none
COc1ccc(Cn2c(CCC(=O)Nc3ccc(C)c(C)c3)nc3cccnc32)cc1	dFosB act-1 18 | dFosB act-2 inactive
O=C(NCc1ccccc1)Nc1cc(Cl)ccc1Cl	dFosB act-1 40 | dFosB act-2 inactive
